According to ChEMBL document CHEMBL1126124, “3-Phenyl-4-hydroxyquinolin-2(1H)-ones: potent and selective antagonists at the strychnine-insensitive glycine site on the N-methyl-D-aspartate receptor complex” (J Med Chem, 1992):

Columns and labels:
[1] = molecular target: Glutamate NMDA receptor; assay: Inhibition of [3H]MK-801 binding to a N-methyl-D-aspartate glutamate receptor in glycine-sensitive rat cortical membranes.; type: cell membranes, Membrane
Procedure, shortened: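 Well-washed rat cortical membranes were given an added freeze/thaw step. [³H]MK-801 (2.5 nM) binding was run with 1 μM glutamate and 0.2 μM glycine for 2 h at 27 °C, then stopped by filtration. Nonspecific binding was defined with 0.5 μM MK-801. Values are IC50.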

[2] = molecular target: Glutamate NMDA receptor; assay: Ability to displace strychnine-insensitive [3H]glycine binding to N-methyl-D-aspartate glutamate receptor of rat cortical membranes.
Procedure, shortened: (§1)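 Rat cortical membranes were prepared by a freeze/thaw Triton extraction. Incubation used [³H]glycine with 25 μg membrane fragments on ice for 1 h, ended by rapid filtration through GF/B filters. Nonspecific binding was defined with 100 μM D-serine.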

[3] = molecular target: T1, Glutamate receptor ionotropic, NMDA 1 (Rattus norvegicus, UniProt P35439); assay: Inhibition of [3H]-MK-801 binding to a N-methyl-D-aspartic acid(NMDA) receptor in glycine-sensitive rat cortical membranes.; type: cell membranes, Membrane
[4] = molecular target: T1, Glutamate receptor ionotropic, NMDA 1; assay: Ability to displace strychnine-insensitive [3H]glycine binding to rat cortical membranes.; procedure, shortened: as §1

Row | IC50 [1] | Ki [2] | IC50 [3] | Ki [4] | Structure (SMILES)
1 | 220 nM | 57 nM |  |  | Oc1nc2cc(Cl)cc(Cl)c2c(O)c1-c1ccccc1
2 | 110 nM | 13 nM |  |  | Oc1ccc(-c2c(O)nc3cc(Cl)cc(Cl)c3c2O)cc1
3 |  |  | 210 nM | 18 nM | Nc1ccc(-c2c(O)nc3cc(Cl)cc(Cl)c3c2O)cc1
4 |  |  |  | 860 nM | O=c1[nH]c2cc(Cl)cc(Cl)c2c(O)c1-c1ccc([N+](=O)[O-])cc1
5 |  |  | 7290 nM |  | O=c1[nH]c2ccccc2c(O)c1-c1ccccc1
6 | 1230 nM | 67 nM |  |  | COc1ccc(-c2c(O)nc3cc(Cl)cc(Cl)c3c2O)cc1
7 |  |  | 550 nM | 300 nM | Cc1ccc(-c2c(O)nc3cc(Cl)cc(Cl)c3c2O)cc1
8 |  |  | 860 nM | 40 nM | O=C(O)c1cc(O)c2c(Cl)cc(Cl)cc2n1
